Key:
[1] = organism: Mus musculus; experiment: Effective dose required for 50% reduction of the control response was obtained by graphical interpolation rotarod performance; assay type: functional
Summary of the method: (§1)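 Oral dosing in mice; rod rotating at 5 rpm tested at 60 min after dosing, counting animals falling off within 2 min. ED50 by graphical interpolation.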

[2] = organism: Mus musculus; experiment: Minimum effective dose (MED) required for the potentiation of thiopental sodium induced loss of the righting reflex; assay type: functional; details: read-out: MED
Summary of the method: (§2)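 Five mice per group dosed orally; 60 min later challenged with thiopental sodium 35 mg/kg intravenously. Minimum effective dose potentiating thiopental-induced anesthesia determined.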

[3] = organism: Mus musculus; experiment: Dose required to prevent convulsion and death in 50% of mice during a 2 hr observation was obtained by graphical interpolation anti-pentylenetetrazole; assay type: functional
Summary of the method: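 Groups of five mice dosed orally, then challenged 60 min later with 125 mg/kg pentylenetetrazol subcutaneously. ED50 = dose preventing convulsion and death in 50% of animals over a 2 h observation, by graphical interpolation.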

[4] = (§3) Lethal dose (LD50) required to inhibit the spontaneous motor activity.; assay type: toxicity, organism-based; details: mouse, in vivo
Summary of the method: (§4)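 Acute oral toxicity in mice, groups of one to three animals, deaths assessed on day 7 after administration. LD50 by graphical interpolation.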

[5] = tested on: Mus musculus; experiment: Spontaneous motor activity of mice was estimated after 60 minutes of oral administration.; assay type: functional; design: unit not given here
Summary of the method: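 Oral dosing in mice; activity quantitated with an activity meter over 10 min starting 60 min after dosing. Five groups of three mice per dose.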

[6] = organism: Mus musculus; experiment: Antifighting activity was measured by the antagonism against foot-shock induced fighting; assay type: functional
Summary of the method: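 Mice dosed orally; pairs confined under inverted glass enclosure and given foot shock (5 Hz, 2 ms, DC 50 V); pairs with 15-20 fighting episodes in 3 min selected. Five pairs per dose; responses counted before and at 60 min after dosing. ED50 (50% inhibition) by graphical interpolation.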

[7] = tested on: Mus musculus; experiment: as §3; assay type: functional; summary of the method: as §4
[8] = organism: Mus musculus; experiment: Minimum effective dose (MED) required for the potentiation of thiopental sodium induced loss of the righting reflex (Students t test).; assay type: functional; details: read-out: MED; summary of the method: as §2
[9] = Lethal dose (LD50) required to inhibit the spontaneous motor activity; assay type: toxicity, organism-based; details: mouse, in vivo; summary of the method: as §4
[10] = organism: Mus musculus; experiment: Effective dose required for 50% reduction of the control response in mice was obtained by graphical interpolation rotarod performance; assay type: functional; summary of the method: as §1

## CCN(CC)CCN(C(=O)CNC(=O)CN)c1ccc(Cl)cc1C(=O)c1ccccc1
[1]
  ED50: > 100 mg/kg
[2]
  minimal effective dose: 5 mg/kg
[3]
  ED50: 5.7 mg/kg
[4]
  LD50: > 1000 mg/kg

## CC(C)CC(N)C(=O)NCC(=O)Nc1ccc(Cl)cc1C(=O)c1ccccc1 (stereo unspecified)
[1]
  ED50: > 100 mg/kg
[2]
  minimal effective dose: 25 mg/kg
[3]
  ED50: 15.9 mg/kg
[4]
  LD50: > 1000 mg/kg

## CN(C(=O)CNC(=O)C(N)Cc1ccccc1)c1ccc(Cl)cc1C(=O)c1ccccc1 (stereo unspecified)
[1]
  ED50: 70.7 mg/kg
[2]
  minimal effective dose: 5 mg/kg
[3]
  ED50: 3.9 mg/kg
[5]
  Activity: 23.4
[6]
  ED50 for inhibition of foot-shock induced fighting: 15.1
[4]
  LD50: > 1000 mg/kg

## CNC1=Nc2ccc(Cl)cc2C(c2ccccc2)=[N+]([O-])C1 [CHLORDIAZEPOXIDE]
[1]
  ED50: 82.3 mg/kg
[7]
  LD50: 1080 mg/kg
[8]
  minimal effective dose: 2.5 mg/kg
[3]
  ED50: 2.71 mg/kg
[5]
  Activity: 56.09

## CN(C(=O)CNC(=O)CN)c1ccc(Cl)cc1C(=O)c1ccccc1F
[1]
  ED50: 16.7 mg/kg
[2]
  minimal effective dose: 0.1 mg/kg
[3]
  ED50: 0.3 mg/kg
[5]
  Activity: 3.1
[6]
  ED50 for inhibition of foot-shock induced fighting: 1.6
[4]
  LD50: > 1000 mg/kg

## CN1C(=O)CN=C(c2ccccc2)c2cc(Cl)ccc21 [DIAZEPAM]
[1]
  ED50: 17.7 mg/kg
[8]
  minimal effective dose: 0.5 mg/kg
[5]
  Activity: 8.45

## NCC(=O)NCC(=O)Nc1ccc(Cl)cc1C(=O)c1ccccn1
[1]
  ED50: 59.5 mg/kg
[3]
  ED50: 2.8 mg/kg

## NCC(=O)NCC(=O)Nc1ccc(Cl)cc1C(=O)c1ccccc1
[2]
  minimal effective dose: 25 mg/kg
[3]
  ED50: 14.1 mg/kg
[9]
  LD50: > 1000 mg/kg
[6]
  ED50 for inhibition of foot-shock induced fighting: 14.6
[10]
  ED50: 52.4 mg/kg

## CC(C)N(C(=O)CNC(=O)CN)c1ccc(Cl)cc1C(=O)c1ccccc1
[1]
  ED50: > 100 mg/kg
[3]
  ED50: 15.8 mg/kg
[9]
  LD50: > 1000 mg/kg

## CCN(CC)CCN(C(=O)CNC(=O)CN)c1ccc(Cl)cc1C(=O)c1ccccc1F
[1]
  ED50: 50.8 mg/kg
[3]
  ED50: 1.98 mg/kg
[5]
  Activity: 25
[6]
  ED50 for inhibition of foot-shock induced fighting: 9.4
[4]
  LD50: > 1000 mg/kg

## CC(N)C(=O)NCC(=O)Nc1ccc(Cl)cc1C(=O)c1ccccc1 (stereo unspecified)
[4]
  LD50: > 1000 mg/kg

## CCc1cc(C(=O)c2ccccc2)c(NC(=O)CNC(=O)CN)s1
[1]
  ED50: > 100 mg/kg
[3]
  ED50: > 100 mg/kg

## CN(C(=O)CNC(=O)C(N)Cc1ccccc1)c1ccc(Cl)cc1C(=O)c1ccccc1Cl (stereo unspecified)
[1]
  ED50: 37.5 mg/kg
[2]
  minimal effective dose: 5 mg/kg
[3]
  ED50: 1.6 mg/kg
[5]
  Activity: 5.5
[6]
  ED50 for inhibition of foot-shock induced fighting: 17.1
[4]
  LD50: > 1000 mg/kg

## NCC(=O)NCC(=O)Nc1ccc(Cl)cc1C(=O)c1ccccc1Cl
[1]
  ED50: > 100 mg/kg
[2]
  minimal effective dose: 10 mg/kg
[3]
  ED50: 22 mg/kg
[4]
  LD50: > 1000 mg/kg

## CN(C(=O)CNC(=O)[C@H](N)Cc1ccccc1)c1ccc(Cl)cc1C(=O)c1ccccc1Cl
[1]
  ED50: 77.1 mg/kg
[2]
  minimal effective dose: 10 mg/kg
[3]
  ED50: 4.8 mg/kg
[5]
  Activity: >50
[6]
  ED50 for inhibition of foot-shock induced fighting: 20.4
[4]
  LD50: > 1000 mg/kg

## CN(C(=O)CNC(=O)[C@@H](N)Cc1ccccc1)c1ccc(Cl)cc1C(=O)c1ccccc1Cl
[1]
  ED50: 52.2 mg/kg
[2]
  minimal effective dose: 1 mg/kg
[3]
  ED50: 1 mg/kg
[5]
  Activity: >50
[6]
  ED50 for inhibition of foot-shock induced fighting: 10.2
[4]
  LD50: > 1000 mg/kg

## CC(C)C(N)C(=O)NCC(=O)N(C)c1ccc(Cl)cc1C(=O)c1ccccc1Cl (stereo unspecified)
[1]
  ED50: > 100 mg/kg
[3]
  ED50: 1.6 mg/kg
[5]
  Activity: >25
[4]
  LD50: 750 mg/kg

## CN(C(=O)CNC(=O)CN)c1ccc(Cl)cc1C(=O)c1ccccc1
[1]
  ED50: 29.4 mg/kg
[2]
  minimal effective dose: 2.5 mg/kg
[3]
  ED50: 1 mg/kg
[5]
  Activity: 15.1
[6]
  ED50 for inhibition of foot-shock induced fighting: 10.5
[4]
  LD50: 750 mg/kg

## CC(C)C(N)C(=O)NCC(=O)Nc1ccc(Cl)cc1C(=O)c1ccccc1 (stereo unspecified)
[1]
  ED50: > 100 mg/kg
[3]
  ED50: 27.4 mg/kg
[4]
  LD50: > 1000 mg/kg

## CN(C(=O)CNC(=O)CN)c1ccc(Cl)cc1C(=O)c1ccccc1Cl [LORZAFONE ANHYDROUS]
[1]
  ED50: 35.4 mg/kg
[2]
  minimal effective dose: 0.5 mg/kg
[3]
  ED50: 0.56 mg/kg
[5]
  Activity: 1.4
[6]
  ED50 for inhibition of foot-shock induced fighting: 3.2
[4]
  LD50: > 1000 mg/kg

## NC(C(=O)NCC(=O)Nc1ccc(Cl)cc1C(=O)c1ccccc1)c1ccccc1 (stereo unspecified)
[1]
  ED50: > 100 mg/kg
[3]
  ED50: 27.4 mg/kg
[4]
  LD50: > 1000 mg/kg

## CC(C)C(N)C(=O)NCC(=O)N(C)c1ccc(Cl)cc1C(=O)c1ccccc1 (stereo unspecified)
[1]
  ED50: 73.5 mg/kg
[2]
  minimal effective dose: 10 mg/kg
[3]
  ED50: 3.4 mg/kg
[5]
  Activity: >50
[6]
  ED50 for inhibition of foot-shock induced fighting: 21.5
[4]
  LD50: > 1000 mg/kg

— ChEMBL document CHEMBL1121474, “Peptidoaminobenzophenones, a novel class of ring-opened derivatives of 1,4-benzoidazepines” (J Med Chem, 1980)
